Measured values published in ChEMBL document CHEMBL4118097, “Selective Inhibitors of Dual Leucine Zipper Kinase (DLK, MAP3K12) with Activity in a Model of Alzheimer's Disease” (J Med Chem, 2017).

Experiments:
[1] = target: T1, Mitogen-activated protein kinase kinase kinase 12 (Homo sapiens, UniProt Q12852); test: Binding affinity to N-terminally GST-tagged wild type human DLK (1 to 520 residues) expressed in sf21 insect cells using N-terminally His-tagged MKK4 K131M as substrate after 60 mins in presence of ATP by TR-FRET assay
T1 sequence (Q12852 whole entry): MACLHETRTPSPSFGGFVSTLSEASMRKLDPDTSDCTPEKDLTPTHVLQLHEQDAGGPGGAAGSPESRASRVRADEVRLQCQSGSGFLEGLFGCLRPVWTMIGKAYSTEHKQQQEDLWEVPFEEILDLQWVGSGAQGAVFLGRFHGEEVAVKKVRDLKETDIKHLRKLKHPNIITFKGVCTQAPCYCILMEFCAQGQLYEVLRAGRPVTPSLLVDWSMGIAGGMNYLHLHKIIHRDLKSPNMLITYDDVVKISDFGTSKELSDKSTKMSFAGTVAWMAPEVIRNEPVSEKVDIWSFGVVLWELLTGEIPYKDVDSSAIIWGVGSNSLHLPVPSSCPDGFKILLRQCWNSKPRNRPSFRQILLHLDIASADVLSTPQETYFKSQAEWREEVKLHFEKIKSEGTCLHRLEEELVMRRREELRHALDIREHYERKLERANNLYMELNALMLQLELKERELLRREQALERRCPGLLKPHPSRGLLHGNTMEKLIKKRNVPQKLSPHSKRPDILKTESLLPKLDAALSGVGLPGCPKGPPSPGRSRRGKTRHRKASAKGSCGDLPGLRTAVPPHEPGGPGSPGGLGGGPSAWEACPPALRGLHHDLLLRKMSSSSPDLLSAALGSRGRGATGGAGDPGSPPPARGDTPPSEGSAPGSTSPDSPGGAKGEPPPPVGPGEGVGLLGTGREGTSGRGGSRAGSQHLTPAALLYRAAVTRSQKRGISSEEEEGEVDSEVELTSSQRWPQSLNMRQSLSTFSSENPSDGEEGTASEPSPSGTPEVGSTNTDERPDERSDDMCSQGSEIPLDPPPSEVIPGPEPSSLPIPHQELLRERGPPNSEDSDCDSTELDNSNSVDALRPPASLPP

[2] = target: Mitogen-activated protein kinase kinase kinase 13 (Homo sapiens, UniProt O43283); test: Binding affinity to full length wild type human LZK (M1 to W966 residues) expressed in mammalian cells by KINOMEscan assay; type: cell-based
[3] = target: Casein kinase I isoform delta (Homo sapiens) (UniProt P48730); test: Inhibition of CK1delta (unknown origin) at 1 uM by FRET assay relative to control
[4] = target: Cyclin-dependent kinase 5/CDK5 activator 1 (Homo sapiens) (UniProt Q00535+Q15078); test: Inhibition of recombinant full length His/GST-tagged human CDK5/p25 expressed in baculovirus expression system at 1 uM by FRET assay relative to control
[5] = target: Tyrosine-protein kinase Blk (Homo sapiens) (UniProt P51451); test: Inhibition of recombinant full length His-tagged human Blk cytoplasmic domain expressed in Baculovirus expression system at 1 uM by FRET assay relative to control
[6] = target: Leukocyte tyrosine kinase receptor (Homo sapiens) (UniProt P29376); test: Inhibition of recombinant GST-tagged human LTK cytoplasmic domain (440 to 864 residues) expressed in baculovirus expression system at 1 uM by FRET assay relative to control
Outline: (§1)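 Part of a 220-kinase panel run at a single concentration of 1 μM. Z′-LYTE format: phosphorylation of a labelled peptide read by FRET. Values reported as percent inhibition.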

[7] = target: Vascular endothelial growth factor receptor 3 (Homo sapiens) (UniProt P35916); test: Inhibition of recombinant GST-tagged human FLT4 cytoplasmic domain expressed in baculovirus expression system at 1 uM by FRET assay relative to control
Outline: (§2)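 Single-point screen at 1 μM compound in a 220-kinase panel run by Life Technologies (SelectScreen). Z′-LYTE format: phosphorylation of a labeled peptide substrate read by FRET. Values are reported as percent inhibition.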

[8] = target: Serine/threonine-protein kinase pim-1 (Homo sapiens) (UniProt P11309); test: Inhibition of full length His-tagged human PIM1 expressed in baculovirus expression system at 1 uM by FRET assay relative to control
[9] = target: Misshapen-like kinase 1 (Homo sapiens) (UniProt Q8N4C8); test: Inhibition of recombinant human GST-tagged MINK1 expressed in baculovirus at 1 uM by FRET assay relative to control
[10] = target: Maternal embryonic leucine zipper kinase (Homo sapiens) (UniProt Q14680); test: Inhibition of recombinant GST-tagged human MELK expressed in baculovirus expression system at 1 uM by FRET assay relative to control; outline: as §2
[11] = target: Mitogen-activated protein kinase kinase kinase kinase 4 (Homo sapiens) (UniProt O95819); test: Inhibition of recombinant GST-tagged human MAP4K4 (1 to 328 residues) expressed in baculovirus expression system at 1 uM by FRET assay relative to control; outline: as §2
[12] = target: Serine/threonine-protein kinase WNK2 (Homo sapiens) (UniProt Q9Y3S1); test: Inhibition of recombinant GST-tagged human WNK2 expressed in baculovirus expression system at 1 uM by FRET assay relative to control; outline: as §2
[13] = target: TGF-beta receptor type-1 (Homo sapiens) (UniProt P36897); test: Inhibition of recombinant full length N-terminal GST-tagged human TGFBR1 (200 to 503 residues) expressed in baculovirus expression system at 1 uM by FRET assay relative to control
[14] = target: Serine/threonine-protein kinase TBK1 (Homo sapiens) (UniProt Q9UHD2); test: Inhibition of recombinant full length GST-tagged human TBK1 expressed in insect cells at 1 uM by FRET assay relative to control
Outline: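 Single-concentration screen at 1 μM in Life Technologies SelectScreen, across a 220-kinase panel. Z′-LYTE format measures phosphorylation of a labeled peptide by FRET. Results are reported as percent inhibition.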

[15] = target: Tyrosine-protein kinase Srms (Homo sapiens) (UniProt Q9H3Y6); test: Inhibition of recombinant full length GST-tagged human Srm cytoplasmic domain expressed in baculovirus expression system at 1 uM by FRET assay relative to control; outline: as §1
[16] = target: Ribosomal protein S6 kinase alpha-3 (Homo sapiens) (UniProt P51812); test: Inhibition of recombinant full length His-tagged human RSK2 expressed in baculovirus expression system at 1 uM by FRET assay relative to control
[17] = target: Mitogen-activated protein kinase kinase kinase 11 (Homo sapiens, UniProt Q16584); test: Inhibition of recombinant human full length GST-tagged MLK3 expressed in baculovirus expression system by FRET assay
[18] = target: Histamine H2 receptor (Homo sapiens) (UniProt P25021); test: Binding affinity to recombinant human H2 receptor at 10 uM relative to control
Outline: (§3)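 Broad radioligand-binding and enzyme screening panel covering 42 targets (biogenic amine and neuropeptide receptors, ion channels, neurotransmitter transporters, acetylcholinesterase). Single test concentration of 10 μM. Results expressed as binding relative to control, with a hit defined as >50% of control.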

[19] = target: 5-hydroxytryptamine receptor 1B (Homo sapiens) (UniProt P28222); test: Binding affinity to 5HT1B receptor (unknown origin) receptor at 10 uM relative to control; outline: as §3

Casein kinase I isoform delta (Homo sapiens), sequence (P48730 whole entry, looked up, canonical isoform): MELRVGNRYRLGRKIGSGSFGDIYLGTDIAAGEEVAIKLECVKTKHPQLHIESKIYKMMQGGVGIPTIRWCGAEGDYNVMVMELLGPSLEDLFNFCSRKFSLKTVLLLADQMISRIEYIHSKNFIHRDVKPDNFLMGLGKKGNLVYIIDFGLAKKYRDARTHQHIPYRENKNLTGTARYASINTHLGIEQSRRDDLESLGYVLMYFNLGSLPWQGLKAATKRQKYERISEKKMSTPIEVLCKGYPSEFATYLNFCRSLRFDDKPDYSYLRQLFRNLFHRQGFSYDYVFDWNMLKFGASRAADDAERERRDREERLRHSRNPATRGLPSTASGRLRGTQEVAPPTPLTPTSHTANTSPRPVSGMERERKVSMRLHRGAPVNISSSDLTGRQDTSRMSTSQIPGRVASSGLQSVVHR
Mitogen-activated protein kinase kinase kinase kinase 4 (Homo sapiens), sequence (O95819 2-1239 limits assumed): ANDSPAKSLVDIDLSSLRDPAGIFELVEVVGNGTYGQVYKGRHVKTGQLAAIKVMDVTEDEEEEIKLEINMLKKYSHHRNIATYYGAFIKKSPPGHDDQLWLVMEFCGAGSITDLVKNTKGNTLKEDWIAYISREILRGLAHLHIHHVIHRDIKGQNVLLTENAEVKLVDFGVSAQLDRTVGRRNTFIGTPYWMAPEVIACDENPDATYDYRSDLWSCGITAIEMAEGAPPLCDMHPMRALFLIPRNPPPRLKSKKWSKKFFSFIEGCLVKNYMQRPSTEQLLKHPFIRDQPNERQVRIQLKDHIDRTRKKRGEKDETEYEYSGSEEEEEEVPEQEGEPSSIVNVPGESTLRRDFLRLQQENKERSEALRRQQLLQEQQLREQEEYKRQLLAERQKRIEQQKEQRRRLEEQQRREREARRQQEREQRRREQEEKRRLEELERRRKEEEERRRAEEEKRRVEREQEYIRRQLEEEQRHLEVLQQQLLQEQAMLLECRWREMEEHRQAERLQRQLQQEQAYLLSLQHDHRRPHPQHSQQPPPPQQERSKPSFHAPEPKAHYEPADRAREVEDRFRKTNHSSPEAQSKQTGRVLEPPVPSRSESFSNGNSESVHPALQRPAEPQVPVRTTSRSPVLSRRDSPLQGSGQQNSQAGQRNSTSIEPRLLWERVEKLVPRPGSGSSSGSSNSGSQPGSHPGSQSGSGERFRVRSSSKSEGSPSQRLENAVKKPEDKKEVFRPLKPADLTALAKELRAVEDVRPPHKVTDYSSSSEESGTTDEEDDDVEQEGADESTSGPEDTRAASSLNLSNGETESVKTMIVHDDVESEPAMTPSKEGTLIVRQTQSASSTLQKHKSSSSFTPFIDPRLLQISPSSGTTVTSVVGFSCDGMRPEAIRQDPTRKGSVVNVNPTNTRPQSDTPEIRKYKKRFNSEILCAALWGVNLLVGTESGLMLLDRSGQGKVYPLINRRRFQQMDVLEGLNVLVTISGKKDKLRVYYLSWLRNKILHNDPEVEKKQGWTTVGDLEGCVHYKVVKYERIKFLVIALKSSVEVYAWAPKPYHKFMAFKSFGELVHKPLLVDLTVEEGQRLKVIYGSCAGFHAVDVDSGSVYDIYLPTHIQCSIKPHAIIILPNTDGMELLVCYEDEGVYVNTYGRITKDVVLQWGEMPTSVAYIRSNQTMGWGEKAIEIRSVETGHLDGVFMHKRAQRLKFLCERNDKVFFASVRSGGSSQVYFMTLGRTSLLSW
Serine/threonine-protein kinase pim-1 (Homo sapiens), sequence (P11309 whole entry, looked up): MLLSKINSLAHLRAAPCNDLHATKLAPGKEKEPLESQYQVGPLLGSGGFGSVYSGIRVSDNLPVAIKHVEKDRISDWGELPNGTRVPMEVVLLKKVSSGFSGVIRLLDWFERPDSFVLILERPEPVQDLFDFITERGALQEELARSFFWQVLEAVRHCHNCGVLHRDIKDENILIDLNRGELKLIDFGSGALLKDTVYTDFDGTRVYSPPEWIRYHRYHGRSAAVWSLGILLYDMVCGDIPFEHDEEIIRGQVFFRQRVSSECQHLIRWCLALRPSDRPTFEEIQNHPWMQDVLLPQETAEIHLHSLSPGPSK
Tyrosine-protein kinase Srms (Homo sapiens), sequence (Q9H3Y6 whole entry, the tested form may be a part): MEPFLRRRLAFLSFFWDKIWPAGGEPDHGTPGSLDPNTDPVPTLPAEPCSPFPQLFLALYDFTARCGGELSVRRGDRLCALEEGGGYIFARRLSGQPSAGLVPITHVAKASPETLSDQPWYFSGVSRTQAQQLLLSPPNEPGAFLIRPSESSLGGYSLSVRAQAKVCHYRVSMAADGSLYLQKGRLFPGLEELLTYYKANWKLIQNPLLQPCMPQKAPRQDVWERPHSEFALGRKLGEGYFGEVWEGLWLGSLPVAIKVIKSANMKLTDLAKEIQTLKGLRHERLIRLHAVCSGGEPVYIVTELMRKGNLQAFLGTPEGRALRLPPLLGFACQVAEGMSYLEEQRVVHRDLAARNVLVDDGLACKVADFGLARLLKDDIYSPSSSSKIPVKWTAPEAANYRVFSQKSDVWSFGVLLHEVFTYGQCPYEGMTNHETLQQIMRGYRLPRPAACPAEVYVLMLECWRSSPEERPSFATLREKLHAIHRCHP
TGF-beta receptor type-1 (Homo sapiens), sequence (P36897 whole entry, the tested form may be a part): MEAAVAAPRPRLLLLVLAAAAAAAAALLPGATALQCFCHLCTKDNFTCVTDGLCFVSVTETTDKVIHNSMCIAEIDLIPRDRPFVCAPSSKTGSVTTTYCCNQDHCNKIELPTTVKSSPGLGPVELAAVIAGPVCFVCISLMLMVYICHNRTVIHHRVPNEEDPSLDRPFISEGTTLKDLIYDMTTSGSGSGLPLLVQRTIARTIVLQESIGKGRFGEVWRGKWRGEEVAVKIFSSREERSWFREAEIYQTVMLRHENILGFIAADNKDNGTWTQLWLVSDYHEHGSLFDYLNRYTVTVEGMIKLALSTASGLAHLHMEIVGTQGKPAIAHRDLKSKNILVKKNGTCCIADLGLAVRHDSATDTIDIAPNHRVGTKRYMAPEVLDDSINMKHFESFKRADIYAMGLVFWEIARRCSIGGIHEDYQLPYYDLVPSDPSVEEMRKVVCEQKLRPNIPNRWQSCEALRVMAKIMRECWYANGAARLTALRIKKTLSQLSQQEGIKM
Mitogen-activated protein kinase kinase kinase 13, sequence (O43283 whole entry, the tested form may be a part, canonical isoform): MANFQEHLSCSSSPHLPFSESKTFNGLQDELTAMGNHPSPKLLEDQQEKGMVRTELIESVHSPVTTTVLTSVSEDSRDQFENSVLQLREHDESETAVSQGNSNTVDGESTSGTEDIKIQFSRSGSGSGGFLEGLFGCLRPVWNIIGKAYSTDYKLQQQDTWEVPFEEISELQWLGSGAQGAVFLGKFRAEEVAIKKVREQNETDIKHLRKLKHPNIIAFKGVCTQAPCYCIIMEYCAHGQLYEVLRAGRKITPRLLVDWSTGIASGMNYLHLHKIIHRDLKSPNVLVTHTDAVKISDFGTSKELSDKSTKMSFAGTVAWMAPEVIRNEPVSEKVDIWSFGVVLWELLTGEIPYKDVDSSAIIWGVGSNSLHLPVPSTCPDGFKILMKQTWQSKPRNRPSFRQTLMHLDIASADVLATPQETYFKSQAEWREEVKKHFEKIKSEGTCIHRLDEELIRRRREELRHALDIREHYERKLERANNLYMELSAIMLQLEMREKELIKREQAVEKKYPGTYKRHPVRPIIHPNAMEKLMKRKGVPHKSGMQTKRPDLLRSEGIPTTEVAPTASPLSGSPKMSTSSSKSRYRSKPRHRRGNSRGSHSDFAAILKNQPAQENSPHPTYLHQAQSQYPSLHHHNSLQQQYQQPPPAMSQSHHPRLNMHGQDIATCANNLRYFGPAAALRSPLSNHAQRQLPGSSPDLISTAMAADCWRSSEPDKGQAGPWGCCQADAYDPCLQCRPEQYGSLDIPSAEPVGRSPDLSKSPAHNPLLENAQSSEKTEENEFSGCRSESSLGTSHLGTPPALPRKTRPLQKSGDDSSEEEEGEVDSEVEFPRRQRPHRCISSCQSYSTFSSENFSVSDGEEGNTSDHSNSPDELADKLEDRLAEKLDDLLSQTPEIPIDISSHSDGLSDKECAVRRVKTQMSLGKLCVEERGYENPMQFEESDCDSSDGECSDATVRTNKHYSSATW
Ribosomal protein S6 kinase alpha-3 (Homo sapiens), sequence (P51812 whole entry): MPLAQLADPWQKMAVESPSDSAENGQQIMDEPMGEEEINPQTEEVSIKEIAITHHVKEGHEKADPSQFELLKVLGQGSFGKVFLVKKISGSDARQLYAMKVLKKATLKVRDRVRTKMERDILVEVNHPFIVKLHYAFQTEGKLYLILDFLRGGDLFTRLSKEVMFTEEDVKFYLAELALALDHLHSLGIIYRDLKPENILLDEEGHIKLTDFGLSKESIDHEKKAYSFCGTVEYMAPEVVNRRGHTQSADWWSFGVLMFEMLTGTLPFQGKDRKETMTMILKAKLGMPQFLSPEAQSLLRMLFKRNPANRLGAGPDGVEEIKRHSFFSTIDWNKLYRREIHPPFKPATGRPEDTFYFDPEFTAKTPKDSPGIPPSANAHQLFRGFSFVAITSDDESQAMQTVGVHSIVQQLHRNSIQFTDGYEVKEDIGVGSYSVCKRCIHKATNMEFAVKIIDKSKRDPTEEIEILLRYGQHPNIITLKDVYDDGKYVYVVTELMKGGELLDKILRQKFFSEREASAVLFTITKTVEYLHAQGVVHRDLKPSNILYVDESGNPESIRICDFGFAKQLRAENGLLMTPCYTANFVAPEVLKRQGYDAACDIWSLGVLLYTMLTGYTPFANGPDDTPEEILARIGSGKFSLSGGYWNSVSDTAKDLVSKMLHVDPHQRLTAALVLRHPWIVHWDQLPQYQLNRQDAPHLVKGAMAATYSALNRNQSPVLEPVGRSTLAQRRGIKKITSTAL
Histamine H2 receptor (Homo sapiens), sequence (P25021 whole entry): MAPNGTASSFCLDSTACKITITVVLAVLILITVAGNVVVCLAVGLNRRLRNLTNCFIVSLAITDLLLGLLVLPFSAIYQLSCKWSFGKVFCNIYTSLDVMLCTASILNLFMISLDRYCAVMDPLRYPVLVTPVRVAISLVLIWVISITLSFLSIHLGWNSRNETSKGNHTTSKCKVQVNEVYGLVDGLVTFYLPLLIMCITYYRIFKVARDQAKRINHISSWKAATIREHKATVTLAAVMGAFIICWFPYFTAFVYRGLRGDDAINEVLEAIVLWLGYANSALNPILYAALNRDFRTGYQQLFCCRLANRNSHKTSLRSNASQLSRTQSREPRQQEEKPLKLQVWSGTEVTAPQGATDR

SMILES	Ki [1]	Kd [2]	inhibition [3]	inhibition [4]	inhibition [5]	inhibition [6]	inhibition [7]	inhibition [8]	inhibition [9]	inhibition [10]	inhibition [11]	inhibition [12]	inhibition [13]	inhibition [14]	inhibition [15]	inhibition [16]	IC50 [17]	Activity [18]	Activity [19]
Nc1ncc(-c2cc([C@H]3[C@@H]4CN(C5COC5)C[C@@H]43)n(CC3CC3)n2)cc1C(F)(F)F	4 nM	120 nM	-0.3%	9.6%	27.4%	31.5%	44.6%	-4%	12%	12.6%	21.4%	-0.6%	11.7%	5.3%	4%	2%	> 10000 nM	> 50%	> 50%
CC(C)n1nc(-c2cnc(N)c(OC(F)(F)F)c2)cc1[C@H]1[C@@H]2CN(C3COC3)C[C@@H]21	3 nM	460 nM	10%	-0.8%	5.3%	9.8%	22.1%	-4.6%	33.3%	30.4%	22.1%	1.4%	1.6%	9.4%	-2.5%	2.8%	> 10000 nM	> 50%	> 50%
